Experimental data from ChEMBL document CHEMBL3286367, “Synthesis of new class of spirocarbocycle derivatives by multicomponent domino reaction and their evaluation for antimicrobial, anticancer activity and molecular docking studies” (2014).
Values after ≈ are worked out from the molar mass of the structure shown.

Key:
[1] = tested on: Klebsiella aerogenes; experiment: Antimicrobial activity against Enterobacter aerogenes MTCC 111 assessed as absence of visible growth after 48 to 72 hrs; assay type: functional
[2] = tested on: Klebsiella pneumoniae; experiment: Antimicrobial activity against Klebsiella pneumonia MTCC 109 assessed as zone of inhibition at 1 mg/disc after 24 hrs incubation by disc diffusion assay; assay type: functional
Method in brief: (§1)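 Inocula grown in Mueller Hinton broth for 24 h at 37 °C and swabbed onto Mueller Hinton agar. Discs carried 1 mg compound each and stood 30 min at room temperature before 24 h incubation at 37 °C. Solvent as negative control. Inhibition zones recorded in mm; experiment done twice.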

[3] = tested on: Candida albicans; experiment: Antifungal activity against Candida albicans MTCC 227 assessed as zone of inhibition at 1 mg/disc after 48 hrs incubation by disc diffusion assay; assay type: functional
Method in brief: (§2)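 Disc diffusion on Mueller Hinton agar with swabbed cultures, 1 mg compound per disc. Discs stood 30 min at room temperature for diffusion, then plates incubated 48 h at 28 °C. Solvent as negative control. Yeast pre-grown in Sabouraud dextrose broth at 28 °C for 48-72 h; filamentous fungal spores came from SDA slants grown 10 days at 28 °C. Zone diameters in mm; run twice.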

[4] = tested on: Micrococcus luteus; experiment: Antimicrobial activity against Micrococcus luteus MTCC 106 assessed as absence of visible growth after 48 to 72 hrs; assay type: functional
[5] = tested on: Staphylococcus aureus; experiment: Antimicrobial activity against Staphylococcus aureus MTCC 96 assessed as absence of visible growth after 48 to 72 hrs; assay type: functional
[6] = tested on: Staphylococcus aureus; experiment: Antimicrobial activity against Staphylococcus aureus MTCC 96 assessed as zone of inhibition at 1 mg/disc after 24 hrs incubation by disc diffusion assay; assay type: functional; method in brief: as §1
[7] = tested on: Staphylococcus epidermidis; experiment: Antimicrobial activity against Staphylococcus epidermidis MTCC 3615 assessed as absence of visible growth after 48 to 72 hrs; assay type: functional
[8] = tested on: Proteus vulgaris; experiment: Antimicrobial activity against Proteus vulgaris MTCC 1771 assessed as absence of visible growth after 48 to 72 hrs; assay type: functional
[9] = tested on: Shigella flexneri; experiment: Antimicrobial activity against Shigella flexneri MTCC 1457 assessed as absence of visible growth after 24 hrs
[10] = tested on: Staphylococcus aureus; experiment: Antimicrobial activity against methicillin-resistant Staphylococcus aureus assessed as zone of inhibition at 1 mg/disc after 24 hrs incubation by disc diffusion assay; assay type: functional
Method in brief: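 Inoculum grown in Mueller Hinton broth 24 h at 37°C, swabbed onto Mueller Hinton agar and dried 10 min. Discs loaded at 1 mg/disc, then 30 min at room temperature for diffusion. Plates incubated 24 h at 37°C. Solvent negative control; streptomycin positive control. Zone of inhibition read in mm; experiment done twice.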

[11] = tested on: Klebsiella aerogenes; experiment: Antimicrobial activity against Enterobacter aerogenes MTCC 111 assessed as zone of inhibition at 1 mg/disc after 24 hrs incubation by disc diffusion assay; assay type: functional; method in brief: as §1
[12] = tested on: Shigella flexneri; experiment: Antimicrobial activity against Shigella flexneri MTCC 1457 assessed as zone of inhibition at 1 mg/disc after 24 hrs incubation by disc diffusion assay; assay type: functional; method in brief: as §1
[13] = tested on: Klebsiella pneumoniae; experiment: Antimicrobial activity against Klebsiella pneumonia MTCC 109 assessed as absence of visible growth after 24 hrs
[14] = tested on: Malassezia pachydermatis; experiment: Antifungal activity against Malassezia pachydermatis assessed as zone of inhibition at 1 mg/disc after 48 hrs incubation by disc diffusion assay; assay type: functional; method in brief: as §2
[15] = tested on: Staphylococcus aureus; experiment: Antimicrobial activity against methicillin-resistant Staphylococcus aureus assessed as absence of visible growth after 48 to 72 hrs; assay type: functional
Method in brief: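 Broth two-fold serial dilution in 96-well plates, 1000 to 7.81 µg/mL, compound dissolved in DMSO (2%). Inoculum grown in Mueller Hinton broth 24 h at 37°C. Streptomycin positive control. 5 µl of tested broth plated on MHA; MIC is the lowest concentration inhibiting visible growth on agar.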

[16] = tested on: Salmonella typhimurium; experiment: Antimicrobial activity against Salmonella typhimurium MTCC 1251 assessed as zone of inhibition at 1 mg/disc after 24 hrs incubation by disc diffusion assay; assay type: functional, Salmonella enterica subsp. enterica serovar Typhimurium; method in brief: as §1
[17] = tested on: Staphylococcus epidermidis; experiment: Antimicrobial activity against Staphylococcus epidermidis MTCC 3615 assessed as zone of inhibition at 1 mg/disc after 24 hrs incubation by disc diffusion assay; assay type: functional; method in brief: as §1
[18] = tested on: Proteus vulgaris; experiment: Antimicrobial activity against Proteus vulgaris MTCC 1771 assessed as zone of inhibition at 1 mg/disc after 24 hrs incubation by disc diffusion assay; assay type: functional; method in brief: as §1
[19] = tested on: Salmonella typhimurium; experiment: Antimicrobial activity against Salmonella typhimurium MTCC 1251 assessed as absence of visible growth after 48 to 72 hrs; assay type: functional, Salmonella enterica subsp. enterica serovar Typhimurium; settings: Salmonella enterica
[20] = tested on: Micrococcus luteus; experiment: Antimicrobial activity against Micrococcus luteus MTCC 106 assessed as zone of inhibition at 1 mg/disc after 24 hrs incubation by disc diffusion assay; assay type: functional; method in brief: as §1
[21] = tested on: Staphylococcus epidermidis; experiment: Antimicrobial activity against Staphylococcus epidermidis MTCC 3615 assessed as absence of visible growth after 24 hrs
[22] = tested on: Klebsiella pneumoniae; experiment: Antimicrobial activity against Klebsiella pneumonia MTCC 109 assessed as absence of visible growth after 48 to 72 hrs; assay type: functional
[23] = tested on: Shigella flexneri; experiment: Antimicrobial activity against Shigella flexneri MTCC 1457 assessed as absence of visible growth after 48 to 72 hrs; assay type: functional

| SMILES | MIC [1] [µg/mL] | inhibition zone (IZ) [2] [mm] | inhibition zone (IZ) [3] [mm] | MIC [4] [µg/mL] | MIC [5] [µg/mL] | inhibition zone (IZ) [6] [mm] | MIC [8] [µg/mL] | MIC [9] [µg/mL] | inhibition zone (IZ) [10] [mm] | inhibition zone (IZ) [11] [mm] | inhibition zone (IZ) [12] [mm] | MIC [13] [µg/mL] | inhibition zone (IZ) [14] [mm] | MIC [15] [µg/mL] | inhibition zone (IZ) [16] [mm] | inhibition zone (IZ) [17] [mm] | inhibition zone (IZ) [18] [mm] | MIC [19] [µg/mL] | inhibition zone (IZ) [20] [mm] | MIC [21] [µg/mL] | further results |
| --- | --- | --- | --- | --- | --- | --- | --- | --- | --- | --- | --- | --- | --- | --- | --- | --- | --- | --- | --- | --- | --- |
| N#CC1=C(N)[C@]2(C(=O)Nc3ccccc32)[C@@H](c2ccc(Br)cc2)[C@@H]2CCCC=C12 | 250 (≈ 560 µM) | 10 | 10 | 1000 (≈ 2240 µM) | 250 (≈ 560 µM) | 12 | 1000 (≈ 2240 µM) | 1000 (≈ 2240 µM) | 12 | 15 | 8 | 500 (≈ 1120 µM) | 10 | 250 (≈ 560 µM) | 11 | 10 | 9 | 250 (≈ 560 µM) | 8 | – | MIC [7]: 500 µg/mL (≈ 1120 µM) |
| N#CC1=C(N)C2(C(=O)c3ccccc3C2=O)[C@@H](c2cccs2)[C@@H]2CCCC=C12 (relative stereo) | 250 (≈ 647 µM) | 14 | 10 | 250 (≈ 647 µM) | 250 (≈ 647 µM) | 10 | 62.5 (≈ 162 µM) | 62.5 (≈ 162 µM) | 18 | 15 | 24 | 250 (≈ 647 µM) | 11 | 125 (≈ 323 µM) | 16 | 12 | 22 | 125 (≈ 323 µM) | 10 | 250 (≈ 647 µM) | – |
| Cc1ccc([C@H]2[C@@H]3CCCC=C3C(C#N)=C(N)C23C(=O)c2ccccc2C3=O)cc1 (relative stereo) | 250 (≈ 634 µM) | 15 | 10 | 1000 (≈ 2540 µM) | 250 (≈ 634 µM) | 10 | 500 (≈ 1270 µM) | – | 11 | 13 | 8 | – | 11 | 250 (≈ 634 µM) | 14 | 10 | 10 | 250 (≈ 634 µM) | 9 | 500 (≈ 1270 µM) | MIC [22]: 250 µg/mL (≈ 634 µM); MIC [23]: 1000 µg/mL (≈ 2540 µM) |
| Cc1ccc([C@H]2[C@@H]3CCC=C3C(C#N)=C(N)C23C(=O)c2ccccc2C3=O)cc1 (relative stereo) | 250 (≈ 657 µM) | 15 | 10 | 250 (≈ 657 µM) | 125 (≈ 329 µM) | 17 | 125 (≈ 329 µM) | – | 12 | 15 | 13 | – | 13 | 250 (≈ 657 µM) | 10 | 14 | 16 | 500 (≈ 1310 µM) | 12 | 250 (≈ 657 µM) | MIC [22]: 250 µg/mL (≈ 657 µM); MIC [23]: 250 µg/mL (≈ 657 µM) |
